Active and inactive are the calls of the source. The rule behind the calls is not given here.
How the values were obtained:
Agrostis stolonifera = test: Phytotoxicity against Agrostis stolonifera seeds assessed as inhibition of germination of seeds at 1 mg/mL after 7 days; assay type: organism-based; conditions: in vivo, 168 h
How it was run: (§1)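 Seeds (5 mg lettuce or 10 mg bentgrass) were placed on filter paper in 24-well plates with 250 μL of test solution per well (acetone 3% final). Solvent-only wells served as controls. Plates were sealed and kept at 26 °C under continuous light for 7 days. Germination was rated visually on a 0−5 scale against untreated controls (0 = no effect, 5 = no growth/germination), with experiments in duplicate.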

Colletotrichum fragariae [1] = test: Antifungal activity against Colletotrichum fragariae assessed as growth inhibition at 0.3 to 30 uM by Ninety-Six Well microbioassay; assay type: functional, organism-based
How it was run: (§2)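 Fungi (the Colletotrichum isolates came from strawberry anthracnose lesions) were grown on PDA at 24 ± 2 °C under a 12 h photoperiod. They were tested in 96-well microtiter dose-response format at final concentrations of 0.3, 3.0 and 30.0 μM, in duplicate. Growth was read as absorbance at 620 nm at 0, 24, 48 and 72 h, with solvent controls.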

Colletotrichum acutatum [2] = test: Antifungal activity against Colletotrichum acutatum assessed as growth inhibition at 0.3 to 30 uM by Ninety-Six Well microbioassay; assay type: functional, organism-based; how it was run: as §2
[3] = tested on: Colletotrichum gloeosporioides; test: Antifungal activity against Colletotrichum gloeosporioides assessed as growth inhibition at 0.3 to 30 uM by Ninety-Six Well microbioassay; assay type: functional, organism-based; how it was run: as §2
Colletotrichum fragariae [4] = test: Antifungal activity against Colletotrichum fragariae assessed as growth inhibition at 10 ug/spot by […]; assay type: functional
Colletotrichum acutatum [5] = test: Antifungal activity against Colletotrichum acutatum assessed as growth inhibition at 10 ug/spot by […]; assay type: functional
[6] = tested on: Colletotrichum gloeosporioides; test: Antifungal activity against Colletotrichum gloeosporioides assessed as growth inhibition at 10 ug/spot by […]; assay type: functional
Lactuca sativa = test: Phytotoxicity against […] dicot Lactuca sativa (lettuce) seeds assessed as inhibition of germination of seeds at 1 mg/mL after 7 days; assay type: organism-based; conditions: in vivo, 168 h; how it was run: as §1
Lemna aequinoctialis = test: Inhibition of growth of Lemna paucicostata

Structure (SMILES): CCCC#C/C=C1/C=CC(=O)O1 [(4Z)-LACHNOPHYLLUM LACTONE]
- Activity (Agrostis stolonifera): Toxic
- Activity (Colletotrichum fragariae [1]): Active
- Activity (Colletotrichum acutatum [2]): Active
- Activity [3]: Active
- diameter of the inhibition zone (DIZ) (Colletotrichum fragariae [4]): 0.3 mm
- diameter of the inhibition zone (DIZ) (Colletotrichum acutatum [5]): 0.75 mm
- diameter of the inhibition zone (DIZ) [6]: 0.58 mm
- Activity (Lactuca sativa): Toxic
- IC50 (Lemna aequinoctialis): 104 µM

Structure (SMILES): C/C=C\C#CC#C/C=C\C(=O)OC [(2Z,8Z)-MATRICARIA ACID METHYL ESTER]
- Activity (Agrostis stolonifera): Toxic
- Activity (Lactuca sativa): Toxic

Structure (SMILES): C/C=C\C#C/C=C1/C=CC(=O)O1 [(4Z,8Z)-MATRICARIA LACTONE]
- Activity (Agrostis stolonifera): Toxic
- Activity (Colletotrichum fragariae [1]): Active
- Activity (Colletotrichum acutatum [2]): Active
- Activity [3]: Active
- diameter of the inhibition zone (DIZ) (Colletotrichum fragariae [4]): 2.65 mm
- diameter of the inhibition zone (DIZ) (Colletotrichum acutatum [5]): 0.7 mm
- diameter of the inhibition zone (DIZ) [6]: 0.98 mm
- Activity (Lactuca sativa): Toxic
- IC50 (Lemna aequinoctialis): 220 µM
